Source: ChEMBL document CHEMBL4513216, “Probing the Open Global Health Chemical Diversity Library for Multistage-Active Starting Points for Next-Generation Antimalarials” (ACS Infect Dis, 2020)

Assay: Toxicity liver stage against HepG2, at 10uM
Assay type: cell-based
Set-up: test concentration 10 uM, cell line HepG2-A16-CD81EGFP
Conditions: human, HepG2-A16-CD81EGFP cells; read-out: INHIBITION
Procedure, shortened: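 Uninfected HepG2-A16-CD81EGFP cells, 3 × 10^3 per well, 1536-well, plated on prespotted compound at 10 μM final, parasite-free screening media added to match infected plates; puromycin 10 μM positive, DMSO 0.5% negative; run in parallel with 48 h PbLuc assay at 37 °C, 5% CO2; viability by CellTiter-Glo luminescence, normalized to controls.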

SMILES | cytotoxicity at 10 µM
O=S(=O)(CC1CCCN1S(=O)(=O)C1CC1)c1ccccc1 (stereo not given) | -5.75%
COc1ccc(OC)c(C2CC(=O)Nc3nc(N4CCOCC4)sc32)c1 (stereo not given) | 14.3%
CNc1nc2c(s1)C(c1ccc(Cl)cc1Cl)CC(=O)N2 (stereo not given) | 7%
CCn1nc2ccc(S(=O)(=O)N3CCSCC3)cn2c1=O | 2.4%
CC1c2ncc(Cn3cncn3)n2CCN1C(=O)C1CCOCC1 (stereo not given) | -13%
COCCNC(=O)Cn1cc2c(n1)c(C)nn2C(C)C | -6.24%
CC(=O)c1c(O)ccnc1C(F)(F)F | 2.34%
Cc1cc(O)n2nc(C3CCN(C(=O)c4ccccn4)CC3)cc2n1 | -3.36%
CNC(=O)C1CN(C(=O)c2ccncc2)CCN(S(C)(=O)=O)C1 (stereo not given) | 6.67%
Cc1noc(-c2cnc(NC3CC3)nc2-c2ccco2)c1C | 6.38%
CS(=O)(=O)NCC(=O)NC1CCCN(c2ccccn2)C1 (stereo not given) | 1.76%
CC1(C2CCN(CCCC(=O)O)CC2)CN(Cc2ccccc2)C(=O)O1 (stereo not given) | -21.9%
Fc1ccc(N2CCOC(Cc3cccnc3)C2)cc1 (stereo not given) | -16.3%
Cn1cc(C(=O)N2CCCC2c2[nH]ncc2C(N)=O)cn1 (stereo not given) | -7.05%
CCC(=O)N1CCC(Cc2ccccc2-c2ccncc2)(C(N)=O)C1 (stereo not given) | -25.3%
CCCC(NC(=O)c1cnccn1)c1nnc2ccccn12 (stereo not given) | 11.1%
O=C(NC1CCc2nccn2C1)c1ccc(NC2CC2)nc1 (stereo not given) | 9.93%
NC(=O)C1CCN(C(=O)NC2CCN(CC3CCCC3)C2)CC1 (stereo not given) | 13%
CC(C)CCC(=O)N1CCN(c2ncnc3nc(N)ccc23)CC1 | 8.32%
N#CC1(NC(=O)COc2cc(Cl)cc(Cl)c2)CCOCC1 | -2.53%
Cc1ccc(OCCN(C)C2CCOC2=O)cc1 (stereo not given) | -146%
Cn1cc(CC(=O)N2CCCC(c3cc(C(F)(F)F)[nH]n3)C2)cn1 (stereo not given) | -7.11%

SMILES | cytotoxicity at 10 µM
CCN(C(=O)Cn1cc(NC(=O)C(C)(C)C)cn1)c1ccccc1 | 3.49%
COCc1ccccc1C(=O)NCC(c1c(F)cccc1F)N(C)C (stereo not given) | -9.75%
COCCOCCCC(=O)N1CCC(Cc2ccccc2OC)CC1 | 7.28%
COC(=O)C(O)C1CCN(CCc2ccccn2)CC1 (stereo not given) | -7.64%
CN(C)C(CNC(=O)NCc1cc[nH]n1)c1ccco1 (stereo not given) | -5.47%
Cc1nc(CCNC(=O)NC2CCCN(c3ncccn3)C2)cs1 (stereo not given) | -129%
CCNC(=O)CNC(=O)Nc1c(F)cc(F)cc1-c1ccccc1 | -7.55%
Cc1cnc(C(C)(C)NC(=O)NCc2ccon2)s1 | -6.75%
NC(=O)NCC1CCCCN1C(=O)c1ccc(Br)s1 (stereo not given) | -0.147%
CC(C)S(=O)(=O)N(C)C(=O)CCc1ccsc1 | 5.2%
OCC(CO)Nc1ccc2c(Cl)ccc(Cl)c2n1 | -3.04%
CCOCCCC(=O)Nc1cccnc1-n1ccnc1C | 9.21%
COCCNC(=O)NCCCOC1CCCc2ccccc21 (stereo not given) | 11.7%
CN(C)C(=O)COc1ccccc1CN1CCOC2(CCCC2)C1 | -4.8%
CC(NC(=O)NCCCn1cccn1)c1cccnc1 (stereo not given) | 23.1%
CS(=O)(=O)CCSc1cccc(C#N)c1 | -5.61%
CC(C)c1cnc(CNc2c(F)cccc2-n2cccn2)o1 | -6.07%
Cc1ccn(-c2ccccc2NCc2ncc[nH]2)n1 | -5.95%
Cc1noc(C(C)C)c1C(=O)NS(=O)(=O)c1ccc2c(c1)OCCCO2 | -9.06%
CC(C)n1nc(CN2CCCC2=O)c2c1CN(C(=O)c1ccc[nH]1)C2 | 5.39%
O=C([C@@H]1COC[C@H]2CN(C3CCCCC3)C[C@H]21)N1CCOCC1 | -107%
Cc1ccc(C(=O)N2C[C@@H]3OCCN(CC4CCCC4)[C@@H]3C2)cn1 | -76%

SMILES | cytotoxicity at 10 µM
c1ccc(COC[C@@H]2CC[C@H]3[C@H](CCN3c3ncccn3)O2)nc1 | -74.6%
N#CCCNC(=O)c1ccn(-c2ccc3ccccn23)n1 | 3.82%
CN(C)CCO[C@H]1CN(C(=O)c2ccc[nH]2)[C@@H]2COC[C@H]12 | 5.06%
CN(C)C(=O)N1CCC2(CC(=O)N(c3cccc(C#N)c3)C2)C1 (stereo not given) | 3.33%
NC(=O)c1ccc(C2CCCN2C(=O)CCn2nnc3ccccc32)s1 (stereo not given) | 3.92%
Cc1ncsc1CCC(=O)NC1CCN(c2ncccc2C#N)CC1 | 0.84%
CC(C)CN1CCCn2nc(CNC(=O)CN3CCOC3=O)cc2C1 | 0.541%
CN(Cc1ccoc1)C(=O)CN1C(=O)OC(C)(C)C1=O | -128%
c1ccc(CCc2noc(CN3CCC(N4CCSCC4)CC3)n2)cc1 | -8.01%
O=c1[nH]c(-c2ccccn2)nc2c1CCN(S(=O)(=O)N1CCCC1)C2 | 8.85%
C=C(C)COc1ccccc1CNCCc1cc(O)nc(C)n1 | -1.6%
Cc1ccc(-c2ccnc(NC(C)c3c(C)n[nH]c3C)n2)c(C)n1 (stereo not given) | 4.51%
CC(C)c1noc(CC[C@@H]2CCCN3CCCC[C@H]23)n1 | -0.143%
CN(C)c1nc(NCc2cccnc2N)ncc1F | -2.11%
CCc1nc2c(c(NC3CC3)n1)CCN(C(=O)N1CCN(C)CC1)CC2 | 0.445%
COC(=O)c1ccccc1C(=O)N(CCN(C)C)Cc1sccc1C | -129%
O=c1cc(-c2ccncc2)nc(-c2ccc(CN3CC[C@H](O)C3)cc2)[nH]1 | 4.48%
COC1CCN(c2cc(C(C)C)nc3ccnn23)C1 (stereo not given) | 0.343%
CC1CCN(CC(=O)N(Cc2ccccc2)Cc2nccs2)C1=O (stereo not given) | -0.0342%
CCC(CC)CN1CCCn2nc(CNC(=O)COC)cc2C1 | 2.66%
O[C@]12CCNC[C@H]1CN(c1ncccc1Cl)CC2 | 10.2%
CC(C)[C@H]1COC(=O)N1CC(=O)N1CCN(C(=O)c2ccco2)CC1 | 4.32%

SMILES | cytotoxicity at 10 µM
CN1C(=O)CC(C(=O)O)C12CCN(Cc1ccc(Cl)cc1F)CC2 (stereo not given) | -7.82%
CCN1CC2(CCN(CCOCCO)CC2)CC(c2ccccc2)C1=O (stereo not given) | 42.4%
CCn1c(Cn2cncn2)nnc1C1CCN(C(=O)CCSC)CC1 | -13.6%
c1csc(N2CCCN(Cc3noc(C4CC4)n3)CC2)n1 | 3.41%
CSc1ccc(CN(C)C(=O)c2cc3c([nH]c2=O)CCCC3=O)cc1 | -1.25%
COCCCNC(=O)CN(C)C(=O)c1ccc(OC)cc1O | -10.7%
CC(C)N(Cc1ccccn1)S(=O)(=O)N1CCCC1c1ccco1 (stereo not given) | -3.92%
N#Cc1ccsc1NC(=O)CN1CCOC(Cn2cccn2)C1 (stereo not given) | -5.66%
CNc1cc(N2CCCC2CNCc2cnc(C)s2)ncn1 (stereo not given) | -3.78%
COCCN1CCN(Cc2csc(-c3cnn(C)c3)n2)CC1 | -9.71%
CCNc1cc2c(nn1)CCN(C(=O)c1ccnc(C)n1)C2 | -5.04%
O=S(=O)(CCCN1CCCC(Cn2cncn2)C1)c1ccccc1 (stereo not given) | -11.7%
CCN(CC)C(=O)NCCc1ccn(-c2ccccc2)n1 | -14%
Cc1cc(CN2Cc3ccccc3CC2c2nnc(C)o2)no1 (stereo not given) | 2.89%
CC(C)C(CNC(=O)Nc1cn[nH]c1)N1CCOCC1 (stereo not given) | -6.83%
Cc1ccc(C(=O)N2CCCN(Cc3cscn3)CC2)o1 | -10.6%
Cc1nn(C)c(N2CCOCC2)c1CNCc1ccc2c(c1)OCO2 | -17.8%
Cc1nnc(N2CCC(CCN(C)C)CC2)c(C#N)c1C | -1.33%
CCc1noc(C)c1C(=O)N1CCCN(Cc2csc(C)n2)CC1 | -2.81%
CC(C)OCCCNC(=O)CS(=O)(=O)Cc1ccc(Cl)c(Cl)c1 | -9.7%
O=C(NCCOc1cccc(Cl)c1)C1CC(=O)N(CC2CC2)C1 (stereo not given) | -0.98%
O=C(COC(=O)Cc1cccs1)NCc1cccc(NC(=O)C2CC2)c1 | -8.08%

SMILES | cytotoxicity at 10 µM
COC(=O)c1cccc(OCCn2nc(-c3cccs3)oc2=O)c1 | -6.56%
CCn1nc2c(cc1=O)CN(Cc1nc(-c3ccsc3)no1)CC2 | -17.1%
O=C(c1cccnc1N1CCOCC1)N1CCCC(n2ccnc2)C1 (stereo not given) | -3.56%
CCS(=O)(=O)CCN1CCCC1c1noc(C2CC2)n1 (stereo not given) | -6.33%
CC(O)CN1CCN(C(=O)c2cccc(CC#N)c2)CC1 (stereo not given) | -3.74%
CC(C)c1nnc2n1CCN(CCCS(=O)(=O)c1ccccc1)C2 | -12.3%
CC1CCN(C(=O)c2cccc3ncccc23)CC1 | 4.21%
O=C(NCc1cccnc1-n1cccn1)C1CC(=O)N(CC2CC2)C1 (stereo not given) | 2.77%
CC(C)CC(=O)N[C@H](C)c1c(-c2ccc(Cl)cc2)noc1C(=O)O | 4.76%
Cc1ccc(CN2CCn3c(CN(C)C(C)C)cnc3C2)s1 | 8.33%
CC(C)CC(=O)N1CCC2(CC1)OC(C(N)=O)Cn1ccnc12 (stereo not given) | -105%
CS(=O)(=O)N1CC[C@@H]2[C@@H]1CCN2Cc1ccc2c(c1)OCO2 | -5.96%
Cc1nc(C)n(CC2CN(Cc3nccs3)Cc3nccn3C2)n1 (stereo not given) | -140%
COCCNC(=O)[C@H]1C[C@@H]2CCN(c3ccncn3)C[C@H]2O1 | 2.4%
O=C(NC[C@H]1OC[C@@H]2CN(Cc3ccco3)CC[C@@H]21)c1cccnc1 | -141%
O=C1N(c2cncnc2)CCC12CCCN(Cc1cccnc1)C2 (stereo not given) | -79.6%
O=C(NCc1ccco1)[C@H]1CC[C@@H]2[C@@H](CCN2c2ncccn2)O1 | -69.6%
CNC(=O)N1C[C@@H]2C[C@H](C(=O)NCc3cccnc3)[C@H](C1)O2 | 6.43%
Cc1ccc(C(NC(=O)C2CCC(O)CC2)c2cccnc2)cc1C (stereo not given) | 24.2%
CCCC12CN3CC(C)(CN(C1)C3c1[nH]c(=O)[nH]c(=O)c1C)C2=O (stereo not given) | 3.15%
O=C(Nc1ccc(F)cc1)N1C[C@@H]2C[C@H](C(=O)N3CCCC3)[C@H](C1)O2 | 7.06%
O=C(NCc1ccccc1)[C@H]1C[C@H]2CN(C(=O)NC3CCCC3)C[C@@H]1O2 | 2.17%
